# Source: PubChem BioAssay (The Scripps Research Institute Molecular Screening Center)
# TbMetRS inhib = blocks T. brucei methionyl-tRNA synthetase activity. purified T. brucei MetRS, ATP depletion, Kinase-Glo luminescence. inhibition, % at 11.9 µM. hit rate 0.4% among 360,000. AID 624268;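 active = inhibition above a per-plate cutoff of the control wells' mean inhibition plus 3 SD, cut at about 5.5% in these data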;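 also: 0% = DMSO wells median and 100% = median of wells with control inhibitor compound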
#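 System: purified T. brucei MetRS enzyme / Detection: Kinase-Glo luciferase luminescence reporting remaining unconsumed ATP / Medium: HEPES buffer with MgCl2, KCl, DTT, spermine, BSA, pyrophosphatase / Replication: singlicate, one well per compound / Evaluation: percent inhibition relative to median high and low control wells / Schedule: 2 h aminoacylation at 25 °C after 15 min preincubation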
# procasp3 activ = activators of human procaspase-3. activation, % at 8.5 µM. recombinant procaspase-3 D3A, Ac-DEVD-pNA absorbance 405 nm. hit rate 0.11% among 330,000. P42574;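 active = activation above the mean of all tested compounds plus 3 SD, cut at about 21% in these data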;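 also: 0% = DMSO alone and 100% = DMSO wells spiked with extra 5 µM PC-3 D3A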
#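 Assay system: Autoprocessing-dead procaspase-3 D3A mutant enzyme; also added: Ac-DEVD-pNA; doses: one concentration, 8.5 µM nominal, 0.8% DMSO; times: 1 h compound preincubation, 2 h substrate hydrolysis at 25 °C; technique: 405 nm absorbance of p-nitroaniline, reads at 0 and 120 min; measure: % activation between DMSO and enzyme-spiked controls; repeats: single replicate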
# bovine MsrA act = bovine methionine sulfoxide reductase A activation; activation, % at 10.6 µM; purified bovine MsrA, absorbance read-out; hit rate 0.3% among 360,000; AID 602163; in the data active = activation above about 7.5%;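 also: 0% = vehicle and 100% = reference activator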
# MsrA inh = inhibitors of bovine MsrA; hit rate 0.75% among 360,000; purified bovine MsrA, absorbance read-out; inhibition, % at 15.5 µM;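 also: 0% = vehicle wells with enzyme and 100% = reference inhibitor wells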
# procasp7 counter = activates human procaspase-7, counter-screen for procaspase-3 activators | P55210 | recombinant procaspase-7, Ac-DEVD-pNA absorbance 405 nm; D23A/D198A/D206A triple mutant, cannot self-cleave; scale: DMSO 0, 5 µM enzyme 100 | activation, % at 8.5 µM | hit rate 0.093% among 330,000 | AID 463210;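 active = percent activation above the screen-wide mean plus 3 SD, cut at about 25% in these data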
# Target sequence (P55210 whole entry D23A/D198A/D206A): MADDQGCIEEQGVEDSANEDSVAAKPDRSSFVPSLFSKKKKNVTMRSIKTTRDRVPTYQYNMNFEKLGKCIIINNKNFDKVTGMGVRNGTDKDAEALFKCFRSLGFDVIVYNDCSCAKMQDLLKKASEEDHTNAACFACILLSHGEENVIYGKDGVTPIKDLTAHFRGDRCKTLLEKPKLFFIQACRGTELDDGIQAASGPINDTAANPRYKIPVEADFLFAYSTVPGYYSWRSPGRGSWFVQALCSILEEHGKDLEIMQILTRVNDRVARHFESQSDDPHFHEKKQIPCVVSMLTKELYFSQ
#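 Assay system: Uncleavable procaspase-7 mutant enzyme | Input: 2 µM procaspase-7 mutant as dispensed | Timing: 1 h compound preincubation, 2 h substrate cleavage, 25 °C | Repeats: One well per compound | Control set: DMSO wells as 0%, DMSO with 5 µM added PC-7 as 100% | Technique: Epi-absorbance of released pNA at 405 nm, two timepoints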
# MsrA conf = bovine MsrA inhibition, confirmed; shares compounds with MsrA inh; purified bovine MsrA, absorbance read-out; inhibition, % at 15.5 µM; hit rate 41% among 2,300; AID 651822;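 also: coupled to thioredoxin reductase with NADPH and selenocystamine and DMSO as substrate; 0% = vehicle only and 100% = full effect of reference inhibitor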
# Active calls of the source: *; . = not tested or not shown. This is a sample that favours compounds with a hit; in the whole collection about 1.5% have one here. Rule as the data show it, unless noted: active = inhibition above about 4.5%; inactive = the rest.
SMILES,TbMetRS inhib,procasp3 activ,bovine MsrA act,MsrA inh,procasp7 counter,MsrA conf
CC1(C)Cc2c(c(N3CCOCC3)nc3sc(C(=O)Nc4ccc(Cl)cc4)c(N)c23)CO1,0,-13,-3,4,-21,.
COc1ccc(-c2cc(=O)oc3c(C)c(OC(C)C(C)=O)ccc23)cc1 (centres undefined),0,-1,-2,22*,-9,16*
CCOC(=O)c1sc(C)c2c(=O)n(CCc3ccccc3)nnc12,0,1,-2,-1,0,.
O=S1(=O)N=C(N/N=C/c2cccs2)c2ccccc21,-1,7,-2,5.8*,1,4.8*
Cc1[nH]c2ccccc2c1CC(=O)Nc1ccc(Nc2ccncc2)cc1,.,.,.,1,.,.
CC(=O)NCCC(=O)N(C)CC1CCN(CCc2cccc(C(F)(F)F)c2)CC1,0,.,-2,0,.,.
O=C(Nc1ccc(C(=O)O)cc1)/C(=C\c1ccc2c(c1)OCO2)NC(=O)c1ccc(Br)o1,0,2,-7,5.1*,3,3
Clc1ccccc1/C=C/C=N/Nc1nc(N2CCOCC2)nc(N2CCOCC2)n1,-1,-3,-2,5.3*,1,4
C=CCn1c2ccccc2c(=O)c2cc(C#CC[C@@H](C)O)ccc21,0,-4,-13,0,-10,.
CN(C(=O)CSc1ncnc2c(-c3cccs3)nsc12)C1CCCCC1,.,.,.,-2,.,.
Cn1c(/C=N/NC(=O)c2ccccc2Br)nc2ccccc21,-1,10,-2,5.3*,8,3
COC(=O)c1ccc(N=NN2CCOCC2)cc1,0,-5,-4,6.6*,-6,2
COc1ccc(C2CC(=O)C(c3ccc(C(C)=O)cc3)=CN2Cc2ccccc2)cc1 (centres undefined),.,.,.,1,.,.
Cc1ccc(N=Nc2c(N)nn(-c3ccccc3)c2N)cc1,0,-7,-4,5.0*,-4,2
CCc1ccc(S(=O)(=O)/N=C2\C=C(Nc3ccc(C(=O)O)cc3)C(=O)c3ccccc32)cc1,0,-2,-7,64*,-17,69*
NC(=O)c1c(NC(=O)c2ccccc2C(=O)O)sc2c1CCCC2,-1,7,-4,1,5,.
CCN(C(=O)CCS(=O)(=O)c1ccc(Br)cc1)c1ccc2c(c1)OCO2,-1,-4,-2,14*,1,7.3*
O=C(Nc1ccc(C(=O)O)cc1)/C(=C\c1ccc2c(c1)OCO2)NC(=O)c1ccco1,0,7,-8,7.4*,9,5.0*
COc1ccc(OC)c2sc(N3CCc4ccccc4C3)nc12,-1,-2,-4,0,3,.
COCCNC(=S)N1C[C@H]2CON(C)[C@H]2C[C@H]1c1ccccc1Br,.,.,.,0,.,.
COCCCNC(=O)CSc1nc2c(sc(=S)n2-c2cc(Cl)ccc2OC)c(=O)[nH]1,-1,-1,-14,5.8*,2,4
Cc1onc(-c2ccccc2)c1C(=O)NN=Cc1cc(Cl)cc(Cl)c1O,.,.,.,0,.,.
Cc1ccc2cc(/C=N/NC(=O)CN3CCOCC3)c(Cl)nc2c1,-1,-4,-3,5.0*,-1,3
O=c1cc(O)c2ccc(O)cc2o1,-1,5,-2,3,-4,.
Cc1c(O)ccc2c(CN3CCN(CCO)CC3)cc(=O)oc12,1,19,3,0,19,.
SMILES,TbMetRS inhib,procasp3 activ,bovine MsrA act,MsrA inh,procasp7 counter,MsrA conf
COc1cc(C=NNC(=O)c2ccc(NS(=O)(=O)c3cccs3)cc2)cc(Br)c1O,0,-4,-5,5.6*,-7,6.0*
O=C(O)c1ccc(Nc2ccc([N+](=O)[O-])c3nonc23)cc1,1,.,-4,1,.,.
O=c1oc2ccc([N+](=O)[O-])cc2c(N2CCOCC2)c1[N+](=O)[O-],.,1,.,5.1*,1,1
O=C1NC(=O)/C(=C/c2ccco2)N1,0,3,-7,7.9*,8,6.2*
Cc1[nH]c2ccccc2c1CC(=O)Nc1ccc(N(C)c2cccnc2)c(-c2ccc(F)c(F)c2)c1,.,.,.,1,.,.
CCOC(=O)C1=CCN(S(=O)(=O)c2cccc(Cl)c2)C1c1ccc(Cl)c(Cl)c1 (centres undefined),.,.,.,1,.,.
